Results published in ChEMBL document CHEMBL1671706 (Antimicrob Agents Chemother, 2010).
Values after ≈ are worked out from the molar mass of the structure shown.

Assays:
Bacillus cereus [1] = assay: Antimicrobial activity against Bacillus cereus UW85 by macrodilution method; format: functional
In short: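 Tube macrodilution per NCCLS. Strain grown in Luria-Bertani medium, 37°C, shaking at 200 rpm, 16 h. Inoculum 5 × 10^5 cells/ml. DMSO stocks diluted 2-fold through the tubes, with a DMSO-matched control. MIC is the lowest concentration without visible growth in triplicate, occasionally checked as no detectable absorbance at 600 nm.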

Bacillus cereus [2] = assay: Antimicrobial activity against Bacillus cereus; format: functional
Escherichia coli = assay: Antimicrobial activity against Escherichia coli MC1000 by macrodilution method; format: functional
In short: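 Luria-Bertani medium, 30°C, shaking at 200 rpm, 14 h. Macrodilution per NCCLS aerobic criteria, with inoculum 5 × 10^5 cells/ml. DMSO-dissolved compounds were diluted 2-fold through the tubes, with a DMSO control. MIC is the lowest concentration preventing visible growth in triplicate, confirmed periodically by no absorbance at 600 nm.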

Enterococcus faecalis = assay: Antimicrobial activity against Enterococcus faecalis 1131 by macrodilution method; format: functional
In short: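 Brain heart infusion medium, static, 37°C, 14 h. NCCLS macrodilution, starting inoculum 5 × 10^5 cells/ml. Compounds in DMSO were 2-fold serially diluted across the inoculated tubes, with a matched DMSO control. MIC is the lowest concentration with no visible growth in triplicate, sometimes verified as no detectable A600.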

Bacillus anthracis [3] = assay: Antimicrobial activity against Bacillus anthracis Sterne 7702 by macrodilution method; format: functional
Caulobacter vibrioides = assay: Antimicrobial activity against Caulobacter crescentus CB15N by macrodilution method; format: functional
In short: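 Peptone-yeast extract medium, 30°C, shaking at 200 rpm, 22 h. NCCLS macrodilution from 5 × 10^5 cells/ml. Compounds in DMSO given as a 2-fold tube series, with a control at the highest DMSO level. Endpoint is the lowest concentration preventing growth in triplicate by eye, periodically confirmed by absence of A600.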

Staphylococcus aureus [4] = assay: Antimicrobial activity against Staphylococcus aureus FRI 100 by macrodilution method; format: functional
In short: (§1)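 Static culture in Luria-Bertani medium, 37°C, 14 h. NCCLS macrodilution, inoculum 5 × 10^5 cells/ml. Compounds in DMSO were 2-fold serially diluted through the inoculated tubes, with a DMSO-matched control. MIC is the lowest concentration preventing visible growth in triplicate, periodically confirmed by lack of absorbance at 600 nm.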

Pseudomonas aeruginosa = assay: Antimicrobial activity against Pseudomonas aeruginosa K by macrodilution method; format: functional
In short: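 Grown in Luria-Bertani medium at 37°C, shaking at 200 rpm, 16 h. NCCLS macrodilution with 5 × 10^5 cells/ml inoculum. Compounds in DMSO formed a 2-fold tube dilution series, with a control at equal DMSO. MIC was read visually as the lowest growth-preventing concentration in triplicate, periodically confirmed by no detectable A600.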

Staphylococcus aureus [5] = assay: Antimicrobial activity against Staphylococcus aureus FRI 361 by macrodilution method; format: functional; in short: as §1
[6] = Toxicity in po dosed female Sherman rat; format: organism-based; details: in vivo
[7] = Toxicity in po dosed male Sherman rat; format: organism-based; details: in vivo
Bacillus anthracis [8] = assay: Antimicrobial activity against Bacillus anthracis by Etest; format: functional

Row | SMILES | MIC (Bacillus cereus [1]) [µM] | MIC (Bacillus cereus [2]) [µM] | MIC (Escherichia coli) [µM] | MIC (Enterococcus faecalis) [µM] | MIC (Bacillus anthracis [3]) [µM] | MIC (Caulobacter vibrioides) [µM] | MIC (Staphylococcus aureus [4]) [µM] | MIC (Pseudomonas aeruginosa) [µM] | MIC (Staphylococcus aureus [5]) [µM] | LD50 [6] [mg/kg] | LD50 [7] [mg/kg] | MIC (Bacillus anthracis [8]) [µM]
1 | Oc1ccc(Cl)cc1Cc1cc(Cl)cc(Cc2cc(Cl)ccc2O)c1O | 0.3 (≈ 0.123 µg/mL) | 0.3 (≈ 0.123 µg/mL) | 5 (≈ 2.05 µg/mL) | 1.3 (≈ 0.533 µg/mL) | 0.3 (≈ 0.123 µg/mL) | 2.5 (≈ 1.02 µg/mL) | 0.08 (≈ 0.0328 µg/mL) | 40 (≈ 16.4 µg/mL) | 0.6 (≈ 0.246 µg/mL) | – | – | –
2 | Oc1ccc(Cl)cc1Cc1cc(Cl)cc(Cc2cc(Cl)cc(Cc3cc(Cl)cc(Cc4cc(Cl)ccc4O)c3O)c2O)c1O | 0.3 (≈ 0.207 µg/mL) | – | > 80 | 0.6 (≈ 0.415 µg/mL) | 1.3 (≈ 0.898 µg/mL) | 5 (≈ 3.45 µg/mL) | 5 (≈ 3.45 µg/mL) | > 80 | 5 (≈ 3.45 µg/mL) | – | – | –
3 | Oc1ccc(Cl)cc1Cc1cc(Cl)cc(Cc2cc(Cl)cc(Cc3cc(Cl)ccc3O)c2O)c1O | 0.08 (≈ 0.044 µg/mL) | – | > 80 | 0.3 (≈ 0.165 µg/mL) | 0.16 (≈ 0.088 µg/mL) | 0.3 (≈ 0.165 µg/mL) | 0.16 (≈ 0.088 µg/mL) | > 80 | 0.3 (≈ 0.165 µg/mL) | – | – | –
4 | Oc1ccc(Cl)cc1Cc1cc(Cl)ccc1O [DICHLOROPHEN] | 10 (≈ 2.69 µg/mL) | – | 160 (≈ 43.1 µg/mL) | 80 (≈ 21.5 µg/mL) | 5 (≈ 1.35 µg/mL) | 20 (≈ 5.38 µg/mL) | 20 (≈ 5.38 µg/mL) | > 320 | 20 (≈ 5.38 µg/mL) | 1680 | 1510 | –
5 | CC1(C)S[C@@H]2[C@H](NC(=O)Cc3ccccc3)C(=O)N2[C@H]1C(=O)O [PENICILLIN G] | – | – | – | – | – | – | – | – | – | – | – | 0.02 (≈ 0.00669 µg/mL)
6 | CN(C)[C@@H]1C(O)=C(C(N)=O)C(=O)[C@@]2(O)C(O)=C3C(=O)c4c(O)cccc4[C@@](C)(O)[C@H]3C[C@@H]12 [TETRACYCLINE] | – | – | – | – | – | – | – | – | – | – | – | 0.07 (≈ 0.0311 µg/mL)
